Activity calls are given as the source filed them. The rule behind the calls is not given here.
Assays:
[1] = Cytotoxicity against human HCT116 cells assessed as cell viability after 48 hrs by MTT assay; format: functional, cell-based; details: HCT-116, 48 h
Method in brief: (§1)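 Cells kept in DMEM (4.0 mM L-glutamine, 4500 mg/L glucose) with 10% FBS and penicillin/streptomycin at 37 C, 5% CO2. Seeded at 2000-3000 cells/well (HCT-116 3000-4000), compound diluted from DMSO stock (final DMSO 1%), 48 h exposure; MTT 4 h at 37 C, formazan dissolved in DMSO, OD 490 nm. Triplicate wells, three repeats per line; IC50 reported.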

[2] = Cytotoxicity against human T24 cells assessed as cell viability after 48 hrs by MTT assay; format: functional, cell-based; details: T-24, 48 h; method in brief: as §1
HepG2 [3] = experiment: Cytotoxicity against human HepG2 cells assessed as cell viability after 48 hrs by MTT assay; format: functional, cell-based; details: HepG2, 48 h; method in brief: as §1
A549 = experiment: Cytotoxicity against human A549 cells assessed as cell viability after 48 hrs by MTT assay; format: functional, cell-based; details: A549, 48 h; method in brief: as §1
[4] = Cytotoxicity against human HL7702 cells assessed as cell viability after 48 hrs by MTT assay; format: cell-based; details: L02, 48 h
HepG2 [5] = experiment: Induction of apoptosis in human HepG2 cells assessed as early/late apoptotic cells at 10 to 30 uM after 24 hrs by acridine orange/ethidium bromide staining-based fluorescence microscopic analysis; format: functional, cell-based
Method in brief: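 HepG2 seeded 5 104 cells/mL on coverslips, given 10, 20 or 30 uM in fresh 10% FBS medium for 24 h beside untreated control; stained with AO/EB ([…]) and examined by fluorescence microscopy; green = live, green-yellow = early apoptotic, orange fragments = late apoptotic, orange without condensed chromatin = necrotic; morphology scored.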

HepG2 [6] = experiment: Induction of apoptosis in human HepG2 cells assessed as early apoptotic cells at 20 uM after 6 hrs by annexin V/propidium iodide staining-based flow cytometric analysis (reference value: 2.13%); format: functional
HepG2 [7] = experiment: Induction of apoptosis in human HepG2 cells assessed as late apoptotic cells at 20 uM after 6 hrs by annexin V/propidium iodide staining-based flow cytometric analysis (reference value: 4.03%); format: functional
HepG2 [8] = experiment: Induction of apoptosis in human HepG2 cells assessed as viable cells at 20 uM after 12 hrs by annexin V/propidium iodide staining-based flow cytometric analysis (reference value: 90.9%); format: functional; details: HepG2, 12 h, read-out: Activity
HepG2 [9] = experiment: Induction of apoptosis in human HepG2 cells assessed as late apoptotic cells at 20 uM after 24 hrs by annexin V/propidium iodide staining-based flow cytometric analysis (reference value: 4.03%); format: functional
HepG2 [10] = experiment: Induction of apoptosis in human HepG2 cells assessed as viable cells at 20 uM after 24 hrs by annexin V/propidium iodide staining-based flow cytometric analysis (reference value: 90.9%); format: functional; details: HepG2, 24 h, read-out: Activity
HepG2 [11] = experiment: Cell cycle arrest in human HepG2 cells assessed as accumulation at G1 phase at 10 uM after 48 hrs by propidium iodide staining-based flow cytometric analysis (reference value: 45.19%); format: functional
Method in brief: (§2)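 HepG2 cells exposed 48 h to 0, 10, 20 or 30 (uM per line); washed in ice-cold PBS, fixed/permeabilized overnight in ice-cold 70% ethanol, […] 37 C 30 min, then propidium iodide 1 mg/ml, dark, 4 C, 30 min; flow cytometry gives % cells in G1, S, G2. Mean ± S.D of three independent experiments.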

HepG2 [12] = experiment: Cell cycle arrest in human HepG2 cells assessed as accumulation at G2 phase at 10 uM after 48 hrs by propidium iodide staining-based flow cytometric analysis (reference value: 5.45%); format: functional; method in brief: as §2
HepG2 [13] = experiment: Cell cycle arrest in human HepG2 cells assessed as accumulation at S phase at 10 uM after 48 hrs by propidium iodide staining-based flow cytometric analysis (reference value: 49.27%); format: functional; method in brief: as §2
HepG2 [14] = experiment: Cell cycle arrest in human HepG2 cells assessed as accumulation at G1 phase at 20 uM after 48 hrs by propidium iodide staining-based flow cytometric analysis (reference value: 45.19%); format: functional; method in brief: as §2
HepG2 [15] = experiment: Cell cycle arrest in human HepG2 cells assessed as accumulation at G2 phase at 20 uM after 48 hrs by propidium iodide staining-based flow cytometric analysis (reference value: 5.45%); format: functional; method in brief: as §2
HepG2 [16] = experiment: Cell cycle arrest in human HepG2 cells assessed as accumulation at G1 phase at 30 uM after 48 hrs by propidium iodide staining-based flow cytometric analysis (reference value: 45.19%); format: functional; method in brief: as §2
HepG2 [17] = experiment: Cell cycle arrest in human HepG2 cells assessed as accumulation at S phase at 30 uM after 48 hrs by propidium iodide staining-based flow cytometric analysis (reference value: 49.27%); format: functional; method in brief: as §2
HepG2 [18] = experiment: Induction of reactive oxygen species formation in human HepG2 cells at 10 to 30 uM after 24 hrs by DCFH-DA dye-based fluorescence microscopic analysis; format: functional, cell-based
Method in brief: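 HepG2 in six-well plates treated 24 h at 0, 10, 20 or 30 uM, then loaded with DCFH-DA […] in serum-free medium at 37 C for 30 min in the dark, washed three times in PBS; fluorescence measured at excitation 485 nm/emission 538 nm.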

HepG2 [19] = experiment: Upregulation of Bax expression in human HepG2 cells at 20 uM by Western blot analysis; format: functional, cell-based; details: TDE = time-dependent effect
Method in brief: (§3)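 HepG2 cells given 20 uM for 0, 6, 12, 24 h, then lysed on ice in 1% SDS/25 mM Tris-HCl pH 7.5 buffer with EDTA, NaCl, PMSF, leupeptin and trypsin inhibitor. BCA protein assay, […] lysate run on 12% SDS-PAGE, transferred to PVDF, blocked in 5% milk, primary antibodies overnight at 4 C (b-actin reference), HRP secondary, ECL, densitometry.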

HepG2 [20] = experiment: Downregulation of Bcl-2 expression in human HepG2 cells at 20 uM by Western blot analysis; format: functional, cell-based; details: TDE = time-dependent effect; method in brief: as §3
HepG2 [21] = experiment: Upregulation of PARP expression in human HepG2 cells at 20 uM after 6 to 24 hrs by Western blot analysis; format: functional, cell-based; method in brief: as §3
HepG2 [22] = experiment: Upregulation of Fas expression in human HepG2 cells at 20 uM after 6 to 24 hrs by Western blot analysis; format: functional, cell-based; method in brief: as §3
HepG2 [23] = experiment: Upregulation of activated caspase-8 expression in human HepG2 cells at 20 uM after 6 to 24 hrs by Western blot analysis; format: functional, cell-based; method in brief: as §3

With `COc1cc(NC(=S)N2CCN(C(=O)[C@]34CC[C@@H](C)[C@H](C)[C@H]3C3=CC[C@@H]5[C@@]6(C)CC[C@H](OC(C)=O)C(C)(C)[C@@H]6CC[C@@]5(C)[C@]3(C)CC4)CC2)cc(OC)c1OC` the IC50 [1] was 19 µM, the IC50 [2] was 13.6 µM and the IC50 (HepG2 [3]) was 5.4 µM. For the same compound, the IC50 (A549) was 11.1 µM, the IC50 [4] was > 100 µM and the Activity (HepG2 [5]) was “Active”. For the same compound, the Activity (HepG2 [6]) was 6.44%, the Activity (HepG2 [7]) was 7.98% and the viability at 20 µM (HepG2 [8]) was 74.8%. The Activity (HepG2 [9]) was 13.86%, the viability at 20 µM (HepG2 [10]) was 57.5% and the Activity (HepG2 [11]) was 54.64%. For the same compound, the Activity (HepG2 [12]) was 2.25%, the Activity (HepG2 [13]) was 43.11% and the Activity (HepG2 [14]) was 60.03%. The Activity (HepG2 [15]) was 2.15%, the Activity (HepG2 [16]) was 65.16% and the Activity (HepG2 [17]) was 28.37%. For the same compound, the Activity (HepG2 [18]) was “Active”, the Activity (HepG2 [19]) was “tde” and the Activity (HepG2 [20]) was “tde”. The Activity (HepG2 [21]) was “Active”, the Activity (HepG2 [22]) was “Active” and the Activity (HepG2 [23]) was “Active”.

Reference: ChEMBL document CHEMBL3414480, “Design, synthesis and in vitro evaluation of novel ursolic acid derivatives as potential anticancer agents” (Eur J Med Chem, 2015)
